The source of these data is ChEMBL document CHEMBL3774372, “Design, physico-chemical properties and biological evaluation of some new N-[(phenoxy)alkyl]- and N-{2-[2-(phenoxy)ethoxy]ethyl}aminoalkanols as anticonvulsant agents” (Bioorg Med Chem, 2016).

For orientation: inhibition means the drop in the measured response relative to a control, in per cent. In general, inhibition in vivo refers to the relative decrease from the control value, in per cent. One may read the Tmax as the time from dosing to the highest level. One may read the MRT as the average time that molecules of a dose stay in the body. As usually defined, the AUC is the area under the concentration-time curve, a measure of exposure. For orientation: AUC(0-inf) means total exposure, with the tail of the curve extrapolated. The Cmax is the maximum level reached in the sampled fluid or tissue.

For data set [1], the system named is Rattus norvegicus. Put plainly: Anticonvulsant activity in pilocarpine-induced status epilepticus Sprague-Dawley rat model at 100 mg/kg, ip after 4 hrs during post stage 3 seizure. It is filed as functional, organism-based. Put shortly: (§1)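 Rats given pilocarpine 50 mg/kg ip and observed to first convulsive seizure (Racine stage 3–5, time zero); test drug then given ip in 0.5% methylcellulose. Efficacy = halting further stage 3–5 convulsive seizures; scored protected/tested, time after first stage 3 seizure.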

In data set [2] the test system is Mus musculus. The data set can be described thus: Anticonvulsant activity in mouse assessed as protection against 6 Hz psychomotor seizure at 50 mg/kg, ip after 2 hrs. It is filed as functional, organism-based. A digest of the protocol: (§2)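 Suspension in 0.5% methylcellulose given ip to mice; corneal stimulation with 0.2 ms monopolar rectangular pulses at 6 Hz for 3 s from a constant current device, mice restrained then released to observation cage. Protected if normal exploratory behaviour resumed within 10 s of stimulation. Scored as protected/tested, 4 mice per group.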

For data set [3], the system named is Mus musculus. Put plainly: Anticonvulsant activity in mouse assessed as protection against 6 Hz psychomotor seizure at 50 mg/kg, ip after 0.5 hrs. It is filed as functional, organism-based. Put shortly: as §2
Data set [4] deals with Rattus norvegicus. The data set can be described thus: Anticonvulsant activity in pilocarpine-induced status epilepticus Sprague-Dawley rat model at 100 mg/kg, ip after 2 hrs during post stage 3 seizure. It is filed as functional, organism-based. Put shortly: as §1
Data set [5] concerns the target Prostacyclin receptor (Homo sapiens) (UniProt P43119). The data set can be described thus: Displacement of [3H]iloprost from human recombinant Prostanoid IP receptor expressed in HEK293 cells at 10^-5 M. It is filed as cell-based. A digest of the protocol: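 Radioligand displacement screen with the test agent at a single 10^-5 M concentration; receptor source and radioligand per target as tabulated (recombinant human cell lines or rat cerebral cortex/urinary bladder).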
For orientation: In a radioligand displacement assay an active substance lowers the binding of a labelled ligand.

For data set [6], the system named is Rattus norvegicus. Put plainly: Anticonvulsant activity in rat assessed as protection against maximal electric shock-induced seizures at 30 mg/kg, po measured after […]. It is filed as functional, organism-based.
Data set [7] deals with Mus musculus. Put plainly: Anticonvulsant activity in mouse assessed as protection against maximal electric shock-induced seizures at 10 mg/kg, ip measured after 0.5 hrs. It is filed as functional, organism-based. Put shortly: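 Mice dosed ip with suspension in 0.5% methylcellulose; maximal electroshock applied at the listed time after dosing. Protection = abolition of hindlimb tonic extension component of seizure; reported as animals protected/animals tested.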

Data set [8] concerns the target Melatonin receptor type 1A (Homo sapiens) (UniProt P48039). The data set can be described thus: Displacement of [125I]2-iodomelatonin from human recombinant ML1A receptor expressed in CHO cells at 10^-5 M. It is filed as cell-based. Put shortly:
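Radioligand binding screen run at a single test concentration of 10^-5 M. Each target used its stated receptor source (human recombinant CHO or HEK-293 cells, endogenous cell lines, or rat tissue membranes) with the listed radioligand.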

The subject of data set [9] is Rattus norvegicus. Put plainly: Anticonvulsant activity in rat assessed as protection against maximal electric shock-induced seizures at 30 mg/kg, po measured after 0.5 hrs. It is filed as functional, organism-based. Put shortly: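 Rats dosed ip or orally as 0.5% methylcellulose suspension; maximal electroshock at listed time. Protection = abolition of hindlimb tonic extension; 4 rats per group, scored protected/tested.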

The test system of data set [10] is Mus musculus. Put plainly: Analgesic activity in mouse assessed as reduction in AUC of formalin-induced licking time during acute phase at 13 mg/kg, ip relative to control. It is filed as functional. Put shortly:
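Formalin injected into a mouse hindlimb; total licking time taken as pain intensity. Compound given ip at 13 mg/kg as a suspension in 0.5% methylcellulose; vehicle-only animals served as controls.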

Data set [11] relates to Mus musculus. Put plainly: Tmax in CD1 mouse plasma at 12.92 mg/kg, ip measured up to 240 mins by LC/ESI-MS/MS analysis. It is filed as ADME, organism-based. The settings on record: in vivo, 4 h.
Data set [12] is described as follows: MRT in CD1 mouse brain at 1 mg/kg, iv measured up to 240 mins by LC/ESI-MS/MS analysis. It is filed as ADME, organism-based.
Data set [13] can be described thus: Ratio of drug level in brain to plasma in CD1 mouse at 12.92 mg/kg, ip administered as single dose measured after 120 mins by LC/ESI-MS/MS analysis. It is filed as ADME, organism-based. The settings on record: brain and plasma, read-out: BPR.
Data set [14] concerns Mus musculus. The data set can be described thus: AUC (0 to infinity) in CD1 mouse plasma at 12.92 mg/kg, ip measured up to 240 mins by LC/ESI-MS/MS analysis. It is filed as ADME, organism-based. The settings on record: in vivo, 4 h. Further details: dose 12.92 mg/kg, route intraperitoneal, time infinity.
Data set [15] in a line: AUC (0 to infinity) in CD1 mouse brain at 1 mg/kg, iv measured up to 240 mins by LC/ESI-MS/MS analysis. It is filed as ADME, organism-based. Set-up: dose 1 mg/kg, route intravenous, time infinity.
Data set [16] is described as follows: Tmax in CD1 mouse brain at 1 mg/kg, iv measured up to 240 mins by LC/ESI-MS/MS analysis. It is filed as ADME, organism-based.
Data set [17] in a line: Ratio of drug level in brain to plasma in CD1 mouse at 12.92 mg/kg, ig administered as single dose measured after 5 mins by LC/ESI-MS/MS analysis. The settings on record: brain and plasma, po, read-out: BPR. It is filed as ADME, organism-based.
Data set [18] has as its system Mus musculus. The data set can be described thus: AUMC (0 to infinity) in CD1 mouse plasma at 12.92 mg/kg, ip measured up to 240 mins by LC/ESI-MS/MS analysis. The settings on record: in vivo, 4 h. It is filed as ADME, organism-based.
Data set [19] is described as follows: Ratio of drug level in brain to plasma in CD1 mouse at 12.92 mg/kg, ig administered as single dose measured after 15 mins by LC/ESI-MS/MS analysis. It is filed as ADME, organism-based. The settings on record: brain and plasma, po, read-out: BPR.
The test system of data set [20] is Mus musculus. The data set can be described thus: Neurotoxicity in mouse at 30 mg/kg, ip after 0.5 hrs by rotarod test. It is filed as toxicity, organism-based. The settings on record: in vivo. A digest of the protocol: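 Mice were dosed ip with compound suspended in 0.5% methylcellulose. Rotarod: a 1 in. knurled rod turning at 6 rpm. Neurotoxicity was scored as failure to stay on the rod for at least 1 min in each of three trials. Results are given as the number of animals affected out of the number tested.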
A general note: Falling from the rotarod earlier than controls is read as motor impairment.

Data set [21] deals with Mus musculus. The data set can be described thus: Cmax in CD1 mouse plasma at 12.92 mg/kg, ig measured up to 240 mins by LC/ESI-MS/MS analysis. It is filed as ADME, organism-based. Further details: dose 12.92 mg/kg, route […]. The settings on record: in vivo, po, 4 h.
A short description of data set [22]: Tmax in CD1 mouse brain at 12.92 mg/kg, ip measured up to 240 mins by LC/ESI-MS/MS analysis. It is filed as ADME, organism-based.
The subject of a further data set is Vibrio harveyi. Put plainly: Mutagenicity in Vibrio harveyi BB7 assessed as number of colonies after 48 hrs (reference value: 13 to 14 no_unit). The settings on record: in vivo. It is filed as ADME, organism-based. A digest of the protocol: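 Vibrio harveyi mutagenicity test: test compound was added to exponentially growing cultures (A600 = 0.1, 30 °C) and grown to OD600 0.3–0.4. Then 5 × 10^6 cells were plated on BOSS agar with neomycin (final 100 µg/mL) and incubated 48 h at 30 °C. Neomycin-resistant colonies were counted. Triplicate; controls were water, DMSO and NQNO 40 ng/mL.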

The source made the active and inactive calls. The calls are words filed in the database; no cut-off is given here.

Prostacyclin receptor (Homo sapiens), sequence (P43119 whole entry): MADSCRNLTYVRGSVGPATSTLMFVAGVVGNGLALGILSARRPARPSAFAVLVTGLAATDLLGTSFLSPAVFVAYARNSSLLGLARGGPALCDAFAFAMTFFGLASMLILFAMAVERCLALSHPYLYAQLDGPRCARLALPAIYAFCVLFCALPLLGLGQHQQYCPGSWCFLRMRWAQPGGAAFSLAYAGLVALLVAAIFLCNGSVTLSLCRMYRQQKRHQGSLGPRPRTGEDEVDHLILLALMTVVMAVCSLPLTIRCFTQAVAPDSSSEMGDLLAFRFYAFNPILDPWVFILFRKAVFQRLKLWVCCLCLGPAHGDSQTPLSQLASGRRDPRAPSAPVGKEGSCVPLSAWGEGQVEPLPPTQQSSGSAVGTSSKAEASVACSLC
Melatonin receptor type 1A (Homo sapiens), sequence (P48039 whole entry): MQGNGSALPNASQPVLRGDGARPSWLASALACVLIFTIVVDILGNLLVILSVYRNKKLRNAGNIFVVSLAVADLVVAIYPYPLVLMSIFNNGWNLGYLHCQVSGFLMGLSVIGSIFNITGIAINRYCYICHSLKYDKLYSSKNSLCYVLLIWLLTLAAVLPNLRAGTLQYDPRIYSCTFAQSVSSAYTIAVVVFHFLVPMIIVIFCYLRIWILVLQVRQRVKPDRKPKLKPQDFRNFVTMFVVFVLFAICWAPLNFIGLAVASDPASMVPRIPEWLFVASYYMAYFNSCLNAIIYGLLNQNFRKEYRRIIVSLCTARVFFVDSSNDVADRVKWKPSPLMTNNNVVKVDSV

Consider `Cc1cccc(C)c1OCCOCCN[C@H](C)CO`, for which the result in the data set on Rattus norvegicus [1], in the data set on Mus musculus [2] and in the data set with Rattus norvegicus [4] was inactive. Besides, the result in the data set with Mus musculus [3] was Active.
With `Cc1cccc(C)c1OCCOCCN[C@@H](C)CO`, the inhibition in data set [5] was -6%; in [8] it was -7.5%. Besides, the outcome with Rattus norvegicus [6], in the data set on Mus musculus [7] and in the data set with Rattus norvegicus [9] was inactive.
As to `Cc1cccc(C)c1OCCOCCN[C@H](C)CO.Cl`, the inhibition in vivo at 13 mg/kg in the data set with Mus musculus [10] stood at 54.9%. The Tmax in the data set on Mus musculus [11] was 5 min; in data set [16] it was 5 min; in data set [22] it was 15 min. The compound also showed an MRT in [12] of 50.1 min. Moreover, the Kp at 2 h in data set [13] is 2.86. The compound further had an AUC with Mus musculus [14] of 903 ng·h/mL. Besides, in [15], the AUC(0-inf) was 5150 ng·h/mL. In addition, the Kp at 5 min in data set [17] came out at 1.73. Also, in the data set with Mus musculus [18], the AUMC came to 1280 ng·h²/mL. Also, the Kp at […] in [19] stood at 2.67. For the same compound, the figures for the Activity result with Mus musculus [20] and with Vibrio harveyi were “Non-toxic” and 20, respectively. Moreover, the Cmax in the data set on Mus musculus [21] came out at 950 ng/mL.
